Our source for the Activity and inhibition in vivo values is ChEMBL document CHEMBL1140884, “Oligodeoxyribonucleotide-based antagonists for Toll-like receptors 7 and 9” (2009).

Activity calls are given as the source filed them. No cut-off for these calls is given here. Bounds are passed on as bounds.

The target of test [1] is T1, Toll-like receptor 9 (Mus musculus) (UniProt Q9EQU3).
T1 sequence (whole entry): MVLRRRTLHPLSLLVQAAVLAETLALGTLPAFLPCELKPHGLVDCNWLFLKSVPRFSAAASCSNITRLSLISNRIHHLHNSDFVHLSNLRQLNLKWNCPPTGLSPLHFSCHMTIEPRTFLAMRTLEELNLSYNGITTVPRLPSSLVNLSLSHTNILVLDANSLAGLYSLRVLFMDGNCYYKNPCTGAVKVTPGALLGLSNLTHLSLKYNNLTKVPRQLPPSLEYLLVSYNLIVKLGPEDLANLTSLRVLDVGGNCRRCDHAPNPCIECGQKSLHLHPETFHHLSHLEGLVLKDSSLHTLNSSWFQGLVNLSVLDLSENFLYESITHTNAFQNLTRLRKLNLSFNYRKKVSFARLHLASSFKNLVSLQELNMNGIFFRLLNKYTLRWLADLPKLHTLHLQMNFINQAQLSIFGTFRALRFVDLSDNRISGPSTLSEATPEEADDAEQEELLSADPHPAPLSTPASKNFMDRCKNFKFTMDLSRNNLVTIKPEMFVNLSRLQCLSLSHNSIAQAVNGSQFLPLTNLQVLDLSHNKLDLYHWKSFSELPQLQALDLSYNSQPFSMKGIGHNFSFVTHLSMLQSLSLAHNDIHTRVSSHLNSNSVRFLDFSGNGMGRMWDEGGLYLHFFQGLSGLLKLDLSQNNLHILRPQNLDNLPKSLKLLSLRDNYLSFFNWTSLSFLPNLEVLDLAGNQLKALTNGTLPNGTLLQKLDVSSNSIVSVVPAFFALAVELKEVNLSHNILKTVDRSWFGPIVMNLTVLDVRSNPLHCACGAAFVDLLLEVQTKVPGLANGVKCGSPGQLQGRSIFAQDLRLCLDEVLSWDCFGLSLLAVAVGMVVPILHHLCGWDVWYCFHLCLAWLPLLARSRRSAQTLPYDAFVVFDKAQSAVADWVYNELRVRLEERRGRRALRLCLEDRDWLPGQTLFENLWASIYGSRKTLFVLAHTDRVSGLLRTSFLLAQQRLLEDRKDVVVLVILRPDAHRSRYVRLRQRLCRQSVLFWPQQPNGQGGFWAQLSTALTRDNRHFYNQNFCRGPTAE
The experiment in a line: Antagonist activity at TLR9 in mouse J774 cells assessed as inhibition of 5'-TCTGACRTTCT-X-TCTTRCAGTCT-3'-induced NF-kappaB activation. The format is functional, cell-based. The method, boiled down:
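J774 cells at 5×10^6 cells/well were preincubated with antagonist for 1 h. Agonist was then added: TLR9 agonist 1 µg/mL, an RNA-based TLR7/8 agonist, or LPS 100 ng/mL. Antagonist was used at 5–40 µg/mL or at the indicated agonist ratios. Nuclear extracts were taken 1 h after agonist and analysed by EMSA.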

Test [2] has as its system Mus musculus. As to the kind of experiment: Inhibition of 5'-UGCUGUUCUG-X-GUCUUGUCGU-5'-induced MCP1 production in C57BL/6 mouse treated 72 hrs before induction at 10 mg/kg, sc. The format is functional. To be noted: C57BL/6, sc, route subcutaneous. The method, boiled down: (§1)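 Female C57BL/6 mice, 6-8 weeks, n = 3, given antagonist 10 mg/kg sc in the right flank. After 72 h, agonist given sc in the left flank: TLR7/8 RNA agonist at 50 mg/kg or TLR9 agonist at 0.25 mg/kg. Serum collected 2 h after agonist by retro-orbital bleeding; cytokines/chemokines by mouse 20-plex Luminex bead assay.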

Test [3] relates to Mus musculus. The experiment in a line: Inhibition of 5'-UGCUGUUCUG-X-GUCUUGUCGU-5'-induced KC production in C57BL/6 mouse treated 72 hrs before induction at 10 mg/kg, sc. The note with it: C57BL/6, sc, route subcutaneous. The format is functional. The method, boiled down:
as §1

The test system of test [4] is Mus musculus. The experiment in a line: Inhibition of 5'-TCTGACRTTCT-X-TCTTRCAGTCT-3'-induced IL12 production in C57BL/6 mouse pretreated before up to 48 hrs of induction at 10 mg/kg, sc. Also noted: dose 10 mg/kg. The format is functional, organism-based. The method, boiled down:
(§2)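 C57BL/6 mice received antagonist or control 10 mg/kg sc, either with TLR9 agonist 0.25 mg/kg sc or up to 48 h before it. Serum IL-12 was measured 2 h after agonist. Two or three independent experiments; mean ± SEM, Student's t test versus PBS.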

In the next test the test system is B. As to the kind of experiment: Inhibition of 5'-TCTGTCRTTCT-X-TCTTRCTGTCT-5'-induced IL6 secretion in MRL/lpr mouse splenic B cells after 24 hrs by ELISA. The format is functional, cell-based. The essentials: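 Splenic B cells from MRL/lpr mice, purified by B-cell isolation kit (>95% B220+), cultured at 5×10^5 cells/200 μL in RPMI-1640 with 10% FBS and penicillin/streptomycin; stimulated with 1 μg/mL TLR9 agonist with or without antagonist at 0.3, 1 or 3 μg/mL, or antagonist 3 μg/mL alone. Supernatants taken at 24 h; IL-6 by sandwich ELISA.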
Background: In an ELISA, binding on a coated surface is turned into a signal by an enzyme label.

Test [5] deals with Mus musculus. The experiment in a line: Inhibition of 5'-TCTGACRTTCT-X-TCTTRCAGTCT-3'-induced IL12 production in C57BL/6 mouse at 10 mg/kg, sc. The format is functional, organism-based. Further details: dose 10 mg/kg. The essentials: as §2
Test [6] concerns the target T1, Toll-like receptor 9 (Mus musculus). The experiment in a line: Agonist activity at TLR9 in mouse J774 cells assessed as of NF-kappaB activation. The format is functional, cell-based. The method, boiled down:
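Murine J774 macrophages grown in DMEM with 10% FBS and plated at 5×10^6 cells/well. Nuclear extracts taken 1 h after agonist addition. NF-κB detected by EMSA on native polyacrylamide gels with autoradiography.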

The target is the same in test [7]. The experiment in a line: Antagonist activity at mouse TLR9 expressed in HEK293 cells assessed as inhibition of 5'-CTATCTGACGTTCTCTGT-3'-induced NF-kappaB activation by SEAP reporter gene assay. The format is functional, cell-based. The essentials:
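Mouse TLR9-HEK293 cells were transfected with a SEAP reporter for 6 h. They were then stimulated for 18 h with agonist (0.25 or 0.5 µg/mL) plus increasing antagonist concentrations or set agonist:antagonist ratios. Quanti-Blue read-out, reported as % NF-κB activity with agonist alone as 100%.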
(In general: Reporter assays use an easily measured gene product as a stand-in for the process of interest.)

Test [8] shares this target. The experiment in a line: Antagonist activity in mouse J774 cells assessed as inhibition of 5'-UGCUGUUCUG-X-GUCUUGUCGU-5'-induced NF-kappaB activation.
The subject of test [9] is Mus musculus. As to the kind of experiment: Inhibition of 5'-TCTGACRTTCT-X-TCTTRCAGTCT-3'-induced MIG production in C57BL/6 mouse treated 72 hrs before induction at 10 mg/kg, sc. The format is functional. To be noted: C57BL/6, sc, route subcutaneous. The essentials:
(§3)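 Female C57BL/6 mice (n=3) received antagonist 10 mg/kg sc in the right flank. After 72 h, TLR9 agonist 0.25 mg/kg sc was given in the left flank. Serum was taken 2 h after agonist and cytokines/chemokines were measured by Luminex multiplex assay. Representative of at least three experiments.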

The test system of test [10] is Mus musculus. As to the kind of experiment: Inhibition of 5'-TCTGACRTTCT-X-TCTTRCAGTCT-3'-induced IL10 production in C57BL/6 mouse treated 72 hrs before induction at 10 mg/kg, sc. To be noted: C57BL/6, sc, route subcutaneous. The format is functional. The essentials:
as §3

Test [11] deals with Mus musculus. As to the kind of experiment: Inhibition of 5'-TCTGACRTTCT-X-TCTTRCAGTCT-3'-induced IP10 production in C57BL/6 mouse treated 72 hrs before induction at 10 mg/kg, sc. The format is functional. To be noted: C57BL/6, sc, route subcutaneous. The method, boiled down: as §3

In the case of `CO[C@@H]1[C@H](OP(=O)(S)OC[C@H]2O[C@@H](n3ccc(N)nc3=O)C[C@@H]2OP(=O)(S)OC[C@H]2O[C@@H](n3ccc4c(=O)[nH]c(N)nc43)C[C@@H]2OP(=O)(S)OC[C@H]2O[C@@H](n3cc(C)c(=O)[nH]c3=O)C[C@@H]2OP(=O)(S)OC[C@H]2O[C@@H](n3cc(C)c(=O)[nH]c3=O)C[C@@H]2OP(=O)(S)OC[C@H]2O[C@@H](n3ccc(N)nc3=O)C[C@@H]2OP(=O)(S)OC[C@H]2O[C@@H](n3cc(C)c(=O)[nH]c3=O)C[C@@H]2OP(=O)(S)OC[C@H]2O[C@@H](n3ccc(N)nc3=O)C[C@@H]2OP(=O)(S)OC[C@H]2O[C@@H](n3cc(C)c(=O)[nH]c3=O)C[C@@H]2OP(=O)(S)OC[C@H]2O[C@@H](n3cnc4c(=O)[nH]c(N)nc43)C[C@@H]2OP(=O)(S)OC[C@H]2O[C@@H](n3cc(C)c(=O)[nH]c3=O)C[C@@H]2O)[C@@H](COP(=O)(S)O[C@H]2[C@@H](OC)[C@H](n3cnc4c(=O)[nH]c(N)nc43)O[C@@H]2COP(=O)(S)O[C@H]2C[C@H](n3cc(C)c(=O)[nH]c3=O)O[C@@H]2COP(=O)(S)O[C@H]2C[C@H](n3ccc(N)nc3=O)O[C@@H]2COP(=O)(S)O[C@H]2C[C@H](n3cc(C)c(=O)[nH]c3=O)O[C@@H]2COP(=O)(S)O[C@H]2C[C@H](n3cnc4c(N)ncnc43)O[C@@H]2COP(=O)(S)O[C@H]2C[C@H](n3cc(C)c(=O)[nH]c3=O)O[C@@H]2COP(=O)(S)O[C@@H]2C[C@@H](n3ccc(N)nc3=O)O[C@H]2CO)O[C@H]1n1cnc2c(N)ncnc21` (some centres not stated), the outcome (in test [1]; in the test with Mus musculus [4]; with Mus musculus [5]; in [7]) was Active. The inhibition in vivo at 10 mg/kg with Mus musculus [2], in the test on Mus musculus [3], in the test on Mus musculus [9], in the test with Mus musculus [10] and in the test on Mus musculus [11] was not below 50% in each case. For the same compound, the Activity result (in the test on B; in test [8]) was “Dose-dependent effect” throughout. Moreover, the outcome in test [6] was inactive.

One may read the inhibition in vivo as the share of the control response that was lost under treatment. High values mean a response far below the control, low ones a response near the control.
